ChEMBL document CHEMBL4152389, “Discovery of Novel, Drug-Like Ferroptosis Inhibitors with in Vivo Efficacy” (J Med Chem, 2018)
pIC50: −log10 of the molar value. In brackets after ≈: the same amount, converted by molar mass. Activity calls are given as the source filed them. The calls are words filed in the database; no cut-off is given here.

Key:
IMR-32 [1] = test: Inhibition of erastin-induced ferroptosis in human IMR32 cells preincubated for 1 hr followed by erastin stimulation and measured after 13 hrs by sytox green-based fluorescence assay; assay type: functional, cell-based
Procedure, shortened: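 IMR-32 neuroblastoma cells seeded at 25,000/well, next day pretreated 1 h in triplicate with 1/3 dilution series (5 μM to 0.68 nM) plus Sytox Green 1.6 μM, then erastin 10 μM.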

[2] = Kinetic solubility in PBS at pH 7.4 after 2 hrs by turbidimetric method; assay type: physicochemical; conditions: read-out: Kinetic_solubility
Procedure, shortened: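 Kinetic solubility by turbidity (UV/VIS reading); final compound 3.125–200 μM, from 4 μL DMSO solution in 196 μL 10 mM PBS pH 7.4.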

[3] = Metabolic stability in rat plasma assessed as compound recovery at 50 uM after 6 hrs by LC/MS/MS analysis; assay type: ADME, cell-free; conditions: read-out: Drug recovery
Procedure, shortened: (§1)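 Compound incubated in human, rat or mouse plasma; percentage of remaining parent compound determined after 6 h.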

[4] = Metabolic stability in human plasma assessed as compound recovery at 50 uM after 6 hrs by LC/MS/MS analysis; assay type: ADME, cell-free; conditions: read-out: Drug recovery; procedure, shortened: as §1
Mus musculus [5] = test: In vivo inhibition of iron sulphate-induced ferroptosis in C57BL/6N mouse assessed as LDH levels in plasma at 20 umol/kg, iv administered 15 mins prior to acute iron poisoning and measured after 2 hrs (reference value: 3572 +/- 185 U/L); assay type: functional
[6] = Metabolic stability in mouse plasma assessed as compound recovery at 50 uM after 6 hrs by LC/MS/MS analysis; assay type: ADME, cell-free; conditions: read-out: Drug recovery; procedure, shortened: as §1
[7] = Half life in human liver microsomes at 10 uM in presence of NADPH regenerating system by LC/MS/MS analysis; assay type: ADME, microsome
Procedure, shortened: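 Incubation with human liver microsomes; metabolism by CYP450 and other NADP-dependent enzymes monitored and expressed as half-life (h).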

IMR-32 [8] = test: Inhibition of ferrous ammonium sulphate-induced ferroptosis in human IMR32 cells preincubated for 1 hr followed by ferrous ammonium sulphate stimulation and measured after 13 hrs by sytox green-based fluorescence assay
[9] = Intrinsic clearance in rat liver microsomes at 50 uM after 15 mins to 24 hrs by LC/MS/MS analysis; assay type: ADME, microsome; conditions: read-out: CLH
Procedure, shortened: (§2)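 Intrinsic clearance calculated from measured microsomal half-life in human, mouse or rat liver microsomes, accounting for protein concentration and incubation volume with species-specific parameters.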

[10] = Intrinsic clearance in human liver microsomes at 50 uM after 15 mins to 24 hrs by LC/MS/MS analysis; assay type: ADME, microsome; conditions: read-out: CLH; procedure, shortened: as §2
[11] = Intrinsic clearance in mouse liver microsomes at 50 uM after 15 mins to 24 hrs by LC/MS/MS analysis; assay type: ADME, microsome; conditions: read-out: CLH; procedure, shortened: as §2
Mus musculus [12] = test: Toxicity in wild type mouse assessed as relative gain in body weight at 20 umol/kg, ip administered daily for 4 weeks measured during compound dosing (reference value: 14.8 +/- 3.4%); assay type: organism-based; conditions: in vivo, 672 h
Mus musculus [13] = test: Toxicity in wild type mouse assessed as ALT levels in plasma at 20 umol/kg, ip administered daily for 4 weeks measured at day 28 (reference value: <25 U/L); assay type: organism-based; conditions: in vivo, 672 h
Mus musculus [14] = test: Toxicity in wild type mouse assessed as CK levels in plasma at 20 umol/kg, ip administered daily for 4 weeks measured at day 28 (reference value: 1501 +/- 196 U/L); assay type: organism-based; conditions: in vivo, 672 h
Mus musculus [15] = test: Toxicity in wild type mouse assessed as AST levels in plasma at 20 umol/kg, ip administered daily for 4 weeks measured at day 28 (reference value: 110 +/- 8 U/L); assay type: organism-based; conditions: in vivo, 672 h
Mus musculus [16] = test: Toxicity in wild type mouse assessed as urea levels in plasma at 20 umol/kg, ip administered daily for 4 weeks measured at day 28 (reference value: 42 +/- 2 mg/dl); assay type: organism-based; conditions: in vivo, 672 h
[17] = Plasma concentration in Wistar rat at 5 mg/kg, iv after 0.083 to 24 hrs by UPLC-MS analysis; assay type: ADME, organism-based; conditions: in vivo
Procedure, shortened: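 Single iv 5 mg/kg to three male Wistar rats; blood sampled at 0.083, 0.25, 0.5, 1, 2, 4 and 24 h; plasma drug measured by UPLC–tandem quadrupole MS, detection limit 53.1 ng/mL.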

Mus musculus [18] = test: Toxicity in wild type mouse assessed as body temperature at 20 umol/kg, ip administered daily for 4 weeks measured during compound dosing (reference value: 37 +/- 0.6 degreeC); assay type: organism-based; conditions: in vivo, 672 h
Mus musculus [19] = test: Toxicity in wild type mouse assessed as troponin levels in plasma at 20 umol/kg, ip administered daily for 4 weeks measured at day 28 (reference value: 0.041 +/- 0.005 ug/l); assay type: organism-based; conditions: in vivo, 672 h
Mus musculus [20] = test: Toxicity in wild type mouse assessed as LDH levels in plasma at 20 umol/kg, ip administered daily for 4 weeks measured at day 28 (reference value: 227 +/- 18 U/L); assay type: organism-based; conditions: in vivo, 672 h
Mus musculus [21] = test: Toxicity in wild type mouse assessed as creatinine levels in plasma at 20 umol/kg, ip administered daily for 4 weeks measured at day 28 (reference value: <0.2 mg/dl); assay type: organism-based; conditions: in vivo, 672 h

`Cl.NCCNS(=O)(=O)c1ccc(NC2CCCCC2)c(NCc2ccncc2)c1` gave a pIC50 (IMR-32 [1]) of 6.95 and a solubility kinetic at 2 h [2] of 100 to 200 µM.

For `CN1CCN(CCNS(=O)(=O)c2ccc(NC3CCCCC3)c(NCc3ccccc3)c2)CC1`, the pIC50 (IMR-32 [1]) was 5.97 and the solubility kinetic at 2 h [2] was greater than 200 µM.

`CCOC(=O)c1ccc(NC2CCCCC2)c(N)c1` gave a remaining at 6 h, 50 µM [3] of 1.1%, a remaining at 6 h, 50 µM [4] of 47.3% and a pIC50 (IMR-32 [1]) of 7.48. It also gave an Activity (Mus musculus [5]) of 2898 U/L, a solubility kinetic at 2 h [2] greater than 200 µM and a remaining at 6 h, 50 µM [6] of 0%. The half-life at 10 µM [7] was 6.54 min and the inhibition (IMR-32 [8]) was “Active”.

Work on `Cl.NCCNS(=O)(=O)c1ccc(NC2CCCCC2)c(N)c1` yielded a pIC50 (IMR-32 [1]) of 6.51 and a solubility kinetic at 2 h [2] greater than 200 µM.

Molecule `COCCNS(=O)(=O)c1ccc(NC2CCCCC2)c(N)c1` has a pIC50 (IMR-32 [1]) of 6.31 and a solubility kinetic at 2 h [2] greater than 200 µM.

Work on `O=S(=O)(NCCN1CCOCC1)c1ccc(NC2CCCCC2)c(NCc2ccccc2)c1` yielded a remaining at 6 h, 50 µM [3] of 100%, a CLint scaled at 50 µM [9] of 326 mL/min/kg and a CLint scaled at 50 µM [10] of 22.6 mL/min/kg. The remaining at 6 h, 50 µM [4] was 100%, the pIC50 (IMR-32 [1]) was 7.62 and the solubility kinetic at 2 h [2] was 50 to 100 µM (≈ 23.6 to 47.3 µg/mL). It also gave a remaining at 6 h, 50 µM [6] of 100% and a CLint scaled at 50 µM [11] of 1220 mL/min/kg.

`CN(C)CCNS(=O)(=O)c1ccc(NC2CCCCC2)c(N)c1` showed a pIC50 (IMR-32 [1]) of 6.80 and a solubility kinetic at 2 h [2] greater than 200 µM.

Molecule `CNCCNS(=O)(=O)c1ccc(NC2CCCCC2)c(N)c1.Cl` has a pIC50 (IMR-32 [1]) of 6.67 and a solubility kinetic at 2 h [2] greater than 200 µM.

With `CN1CCN(CCNS(=O)(=O)c2ccc(NC3CCCCC3)c(N)c2)CC1` the pIC50 (IMR-32 [1]) was 6.63 and the solubility kinetic at 2 h [2] was greater than 200 µM.

Molecule `O=S(=O)(NCCN1CCOCC1)c1ccc(NC2CCCCC2)c(NCc2ccncc2)c1` has a pIC50 (IMR-32 [1]) of 6.72 and a solubility kinetic at 2 h [2] greater than 200 µM.

With `CN(C)CCNS(=O)(=O)c1ccc(NC2CCCCC2)c(NCc2ccncc2)c1` the pIC50 (IMR-32 [1]) was 5.81 and the solubility kinetic at 2 h [2] was greater than 200 µM.

`Cl.O=S(=O)(NCCN1CCNCC1)c1ccc(NC2CCCCC2)c(NCc2ccncc2)c1` showed a pIC50 (IMR-32 [1]) of 6.35 and a solubility kinetic at 2 h [2] greater than 200 µM.

`COCCNS(=O)(=O)c1ccc(NC2CCCCC2)c(NCc2ccccc2)c1` gave a pIC50 (IMR-32 [1]) of 7.66 and a solubility kinetic at 2 h [2] of 25 to 50 µM (≈ 10.4 to 20.9 µg/mL).

Work on `Cl.NCCNS(=O)(=O)c1ccc(NC2CCCCC2)c(NCc2ccccc2)c1` yielded a remaining at 6 h, 50 µM [3] of 100%, a CLint scaled at 50 µM [9] of 27.4 mL/min/kg and a CLint scaled at 50 µM [10] of 1.3 mL/min/kg. It also gave a remaining at 6 h, 50 µM [4] of 100%, a pIC50 (IMR-32 [1]) of 7.92 and an Activity (Mus musculus [5]) of 2293 U/L. For the same molecule, the solubility kinetic at 2 h [2] was greater than 200 µM, the remaining at 6 h, 50 µM [6] was 100% and the CLint scaled at 50 µM [11] was 4.8 mL/min/kg. For the same molecule, the inhibition (IMR-32 [8]) was “Active”.

Molecule `COCCNS(=O)(=O)c1ccc(NC2CCCCC2)c(NCc2ccncc2)c1` has a pIC50 (IMR-32 [1]) of 7.01 and a solubility kinetic at 2 h [2] greater than 200 µM.

In the case of `Cl.O=S(=O)(NCCN1CCNCC1)c1ccc(NC2CCCCC2)c(NCc2ccccc2)c1`, the remaining at 6 h, 50 µM [3] was 85.8%, the Activity (Mus musculus [12]) was 10.4% and the CLint scaled at 50 µM [9] was 3.4 mL/min/kg. For the same molecule, the Activity (Mus musculus [13]) was less than 25 U/L, the Activity (Mus musculus [14]) was 1865 U/L and the CLint scaled at 50 µM [10] was 1.1 mL/min/kg. It also gave an Activity (Mus musculus [15]) of 123 U/L, an Activity (Mus musculus [16]) of 43 mg/dL and a Cp [17] of less than 53.1 ng/mL. It also gave a remaining at 6 h, 50 µM [4] of 84.2%, a pIC50 (IMR-32 [1]) of 8.00 and an Activity (Mus musculus [5]) of 2346 U/L. The solubility kinetic at 2 h [2] was greater than 200 µM, the T (Mus musculus [18]) was 37 °C and the remaining at 6 h, 50 µM [6] was 100%. For the same molecule, the Activity (Mus musculus [19]) was 0.044 µg/L, the CLint scaled at 50 µM [11] was 18 mL/min/kg and the inhibition (IMR-32 [8]) was “Active”. For the same molecule, the Activity (Mus musculus [20]) was 263 U/L and the Activity (Mus musculus [21]) was less than 0.2 mg/dL.

In the case of `Cl.Nc1cc(S(=O)(=O)NCCN2CCNCC2)ccc1NC1CCCCC1`, the pIC50 (IMR-32 [1]) was 6.53 and the solubility kinetic at 2 h [2] was greater than 200 µM.

Molecule `CNCCNS(=O)(=O)c1ccc(NC2CCCCC2)c(NCc2ccncc2)c1.Cl` has a pIC50 (IMR-32 [1]) of 6.80 and a solubility kinetic at 2 h [2] greater than 200 µM.

Molecule `Nc1cc(S(=O)(=O)NCCN2CCOCC2)ccc1NC1CCCCC1` has a pIC50 (IMR-32 [1]) of 6.35 and a solubility kinetic at 2 h [2] greater than 200 µM.

For `CNCCNS(=O)(=O)c1ccc(NC2CCCCC2)c(NCc2ccccc2)c1.Cl`, the remaining at 6 h, 50 µM [3] was 65.8%, the CLint scaled at 50 µM [9] was 161 mL/min/kg and the CLint scaled at 50 µM [10] was 1.7 mL/min/kg. The remaining at 6 h, 50 µM [4] was 90.3%, the pIC50 (IMR-32 [1]) was 8.52 and the Activity (Mus musculus [5]) was 2093 U/L. The solubility kinetic at 2 h [2] was greater than 200 µM, the remaining at 6 h, 50 µM [6] was 100% and the CLint scaled at 50 µM [11] was 139 mL/min/kg. For the same molecule, the inhibition (IMR-32 [8]) was “Active”.

For `CN(C)CCNS(=O)(=O)c1ccc(NC2CCCCC2)c(NCc2ccccc2)c1`, the pIC50 (IMR-32 [1]) was 6.26 and the solubility kinetic at 2 h [2] was greater than 200 µM.

Work on `CN1CCN(CCNS(=O)(=O)c2ccc(NC3CCCCC3)c(NCc3ccncc3)c2)CC1` yielded a pIC50 (IMR-32 [1]) of 5.82 and a solubility kinetic at 2 h [2] greater than 200 µM.
